Values after ≈ are worked out from the molar mass of the structure shown.
Columns and labels:
[1] = Ratio of GI50 for human HCT116 cells to IC50 for HDAC in human HeLa cell nuclear extracts
Outline: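 Cell/enzyme ratio = HCT116 GI50 divided by HDAC IC50. Enzyme: HeLa nuclear extract (10 μg protein), 5 min preincubation, then Fluor de Lys substrate 62.5 μM, 15 min at room temperature. Stopped with developer containing trichostatin A; fluorescence ex 355/em 455 nm; eight concentrations in duplicate. Cells: HCT116, 72 h exposure (0.6-10000 nM), WST-1 read at 450 nm, n = 6.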

HCT-116 [2] = experiment: Antiproliferative activity against human HCT116 cells after 72 hrs by WST-1 assay; assay type: functional
Outline: (§1)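 Cells seeded at (1-5) × 10³/well in serum-containing medium for 24 h at 37 °C, 5% CO₂. Inhibitor added at 0.6-10000 nM for 72 h, with WST-1 pulse over the final 4 h. Formazan read at 450 nm (reference 650 nm). Expressed as % inhibition of vehicle response; GI50 is the concentration inhibiting 50% of vehicle response; n = 6 replicates.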

Histone deacetylase = experiment: Inhibition of HDAC in human HeLa cells nuclear extract using fluor de Lys as substrate preincubated for 5 mins by fluorometric analysis; assay type: cell-based
[3] = AUC (0 to t) in spleen of CD1 mouse at 3 mg/kg, po; assay type: ADME, organism-based; set-up: dose 3 mg/kg, route oral
Outline: (§2)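 Oral cassette PK in CD1 mice: four compounds per cassette, each at 3 mg/kg po. AUC0-t (ng h/mL) measured in plasma and spleen; spleen/plasma AUC ratio reported.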

Spleen = experiment: Ratio of AUC (0 to t) in spleen to plasma of CD1 mouse at 3 mg/kg, po; details: in vivo
[4] = AUC (0 to t) in plasma of CD1 mouse at 3 mg/kg, po; assay type: ADME, organism-based; set-up: dose 3 mg/kg, route oral; outline: as §2
[5] = Aqueous solubility of the compound in PBS at pH 7.4; assay type: physicochemical
[6] = Aqueous solubility of the compound in PBS at pH 5.5; assay type: physicochemical
Cytochrome P450 3A4 = Cytochrome P450 3A4 (Homo sapiens, UniProt P08684); experiment: Inhibition of CYP3A4; assay type: ADME
[7] = Clearance in human liver microsomes assessed as compound remaining after 30 mins; assay type: ADME, Microsome; details: read-out: Activity
Cytochrome P450 2C19 = Cytochrome P450 2C19 (Homo sapiens, UniProt P33261); experiment: Inhibition of CYP2C19; assay type: ADME
[8] = Clearance in mouse liver microsomes assessed as compound remaining after 30 mins; assay type: ADME, Microsome; details: read-out: Activity
Cytochrome P450 2D6 = Cytochrome P450 2D6 (Homo sapiens, UniProt P10635); experiment: Inhibition of CYP2D6; assay type: ADME
U-937 = experiment: Antiproliferative activity against human U937 cells after 72 hrs by WST-1 assay; assay type: functional; outline: as §1
A2780 = experiment: Antiproliferative activity against human A2780 cells after 72 hrs by WST-1 assay; assay type: functional; outline: as §1
[9] = Antiproliferative activity against human […] cells after 72 hrs by WST-1 assay; assay type: functional; outline: as §1
HCT-116 [10] = experiment: Cell cycle arrest in human HCT116 cells assessed as accumulation at S phase at 300 nM after 15 hrs by propidium iodide staining based flow cytometric analysis; assay type: functional
HepG2 = experiment: Antiproliferative activity against human HepG2 cells after 72 hrs by WST-1 assay; assay type: functional; outline: as §1
A549 = experiment: Antiproliferative activity against human A549 cells after 72 hrs by WST-1 assay; assay type: functional; outline: as §1
COR-L23 [11] = experiment: Antiproliferative activity against doxorubicin-resistant human COR-L23 cells after 72 hrs by WST-1 assay; assay type: functional; outline: as §1
HCT-116 [12] = experiment: Cell cycle arrest in human HCT116 cells assessed as accumulation at sub-G1 phase at 300 nM after 15 hrs by propidium iodide staining based flow cytometric analysis; assay type: functional
COR-L23 [13] = experiment: Antiproliferative activity against human COR-L23 cells after 72 hrs by WST-1 assay; assay type: functional; outline: as §1
HCT-116 [14] = experiment: Cell cycle arrest in human HCT116 cells assessed as accumulation at G1 phase at 300 nM after 15 hrs by propidium iodide staining based flow cytometric analysis; assay type: functional
HCT-116 [15] = experiment: Cell cycle arrest in human HCT116 cells assessed as accumulation at G2/M phase at 300 nM after 15 hrs by propidium iodide staining based flow cytometric analysis; assay type: functional
MOLT-4 = experiment: Antiproliferative activity against human MOLT4 cells after 72 hrs by WST-1 assay; assay type: functional; outline: as §1
LoVo = experiment: Antiproliferative activity against human LoVo cells after 72 hrs by WST-1 assay; assay type: functional; outline: as §1
MIA PaCa-2 = experiment: Antiproliferative activity against human MIAPaCa2 cells after 72 hrs by WST-1 assay; assay type: functional; outline: as §1
MG-63 = experiment: Antiproliferative activity against human MG63 cells after 72 hrs by WST-1 assay; assay type: functional; outline: as §1

Chain of Cytochrome P450 2D6 (P10635 whole entry): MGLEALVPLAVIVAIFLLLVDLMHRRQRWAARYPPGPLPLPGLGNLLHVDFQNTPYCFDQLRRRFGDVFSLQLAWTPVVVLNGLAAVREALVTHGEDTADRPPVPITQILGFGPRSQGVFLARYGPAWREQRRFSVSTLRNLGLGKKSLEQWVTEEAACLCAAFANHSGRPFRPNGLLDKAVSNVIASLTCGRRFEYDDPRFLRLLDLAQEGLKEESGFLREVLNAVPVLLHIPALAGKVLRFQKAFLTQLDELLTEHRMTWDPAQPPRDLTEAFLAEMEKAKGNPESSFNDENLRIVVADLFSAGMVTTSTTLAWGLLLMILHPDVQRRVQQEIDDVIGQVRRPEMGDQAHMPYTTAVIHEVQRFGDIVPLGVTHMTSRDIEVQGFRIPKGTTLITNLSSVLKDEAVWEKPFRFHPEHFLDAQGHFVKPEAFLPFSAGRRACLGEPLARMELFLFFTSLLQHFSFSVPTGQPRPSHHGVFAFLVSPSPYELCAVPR
Chain of Cytochrome P450 3A4 (P08684 whole entry): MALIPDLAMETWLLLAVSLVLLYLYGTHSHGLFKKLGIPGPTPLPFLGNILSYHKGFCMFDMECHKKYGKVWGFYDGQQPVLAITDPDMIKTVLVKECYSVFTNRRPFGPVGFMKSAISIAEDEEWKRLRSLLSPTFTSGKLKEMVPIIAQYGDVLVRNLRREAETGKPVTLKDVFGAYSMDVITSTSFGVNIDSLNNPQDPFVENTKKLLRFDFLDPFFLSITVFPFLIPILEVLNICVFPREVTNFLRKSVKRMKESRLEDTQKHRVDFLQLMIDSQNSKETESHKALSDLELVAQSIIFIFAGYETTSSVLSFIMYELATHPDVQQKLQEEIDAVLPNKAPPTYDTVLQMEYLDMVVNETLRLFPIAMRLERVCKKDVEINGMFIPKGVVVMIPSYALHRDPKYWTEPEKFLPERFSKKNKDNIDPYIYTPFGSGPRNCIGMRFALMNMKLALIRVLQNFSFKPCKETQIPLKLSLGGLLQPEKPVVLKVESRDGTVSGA
Chain of Cytochrome P450 2C19 (P33261 whole entry): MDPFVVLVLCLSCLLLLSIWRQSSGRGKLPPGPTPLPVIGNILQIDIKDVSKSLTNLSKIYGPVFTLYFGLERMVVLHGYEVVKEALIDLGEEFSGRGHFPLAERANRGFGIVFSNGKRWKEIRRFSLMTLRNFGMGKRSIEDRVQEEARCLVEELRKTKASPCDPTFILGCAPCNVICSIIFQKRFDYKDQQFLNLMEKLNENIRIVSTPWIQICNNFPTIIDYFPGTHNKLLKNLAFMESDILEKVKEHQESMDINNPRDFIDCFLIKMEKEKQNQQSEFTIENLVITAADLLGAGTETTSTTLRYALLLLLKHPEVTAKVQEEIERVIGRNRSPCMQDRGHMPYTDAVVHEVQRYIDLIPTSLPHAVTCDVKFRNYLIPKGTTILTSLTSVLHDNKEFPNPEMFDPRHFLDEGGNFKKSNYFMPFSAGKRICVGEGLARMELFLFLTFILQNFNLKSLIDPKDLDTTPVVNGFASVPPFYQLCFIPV

SMILES	Ratio [1]	GI50 (HCT-116 [2]; Homo sapiens, HCT-116, 72 h) [nM]	IC50 (Histone deacetylase) [nM]	also measured
COc1ccc(CN[C@H]2[C@@H]3CN(c4ncc(C(=O)NO)cn4)C[C@@H]32)cc1	9.5	190	20	–
O=C(NO)c1cnc(N2C[C@@H]3[C@H](C2)[C@H]3NCc2ccc(Br)cc2)nc1	18	250	14	–
O=C(NO)c1cnc(N2C[C@@H]3[C@H](C2)[C@H]3NCc2ccc(OC(F)(F)F)cc2)nc1	8	120	15	AUC(0-t) [3]: 251 ng·h/mL; Ratio (Spleen): 3; AUC(0-t) [4]: 83 ng·h/mL
O=C(NO)c1cnc(N2C[C@@H]3[C@H](C2)[C@H]3NCc2ccc(-c3ccccc3)cc2)nc1	4	56	14	–
O=C(NO)c1cnc(N2C[C@@H]3[C@H](C2)[C@H]3NS(=O)(=O)c2ccc3ccccc3c2)nc1	73	440	6.5	solubility [5]: 34 µg/mL (≈ 79.9 µM); solubility [6]: 74 µg/mL (≈ 174 µM); IC50 (Cytochrome P450 3A4): 10000 nM; remaining at 0.5 h [7]: 43%; IC50 (Cytochrome P450 2C19): 10000 nM; remaining at 0.5 h [8]: 66%; IC50 (Cytochrome P450 2D6): 10000 nM
O=C(NO)c1cnc(N2C[C@@H]3[C@H](C2)[C@H]3NC(=O)c2cccs2)nc1	90	3600	40	–
O=C(NO)c1cnc(N2C[C@@H]3[C@H](C2)[C@H]3NCc2ccc(Oc3ccccc3)cc2)nc1	7.5	120	16	AUC(0-t) [3]: 219 ng·h/mL; Ratio (Spleen): 4.2; AUC(0-t) [4]: 52 ng·h/mL
O=C(NO)c1cnc(N2C[C@@H]3[C@H](C2)[C@H]3NS(=O)(=O)c2cccs2)nc1	>370	> 10000	27	–
O=C(NO)c1cnc(N2C[C@@H]3[C@H](C2)[C@H]3NCc2ccc3ccccc3c2)nc1	13	160	12.4	AUC(0-t) [3]: 145 ng·h/mL; solubility [5]: 12 µg/mL (≈ 32 µM); Ratio (Spleen): 2.9; solubility [6]: 208 µg/mL (≈ 554 µM); IC50 (Cytochrome P450 3A4): > 50000 nM; remaining at 0.5 h [7]: 40%; IC50 (Cytochrome P450 2C19): > 50000 nM; AUC(0-t) [4]: 50 ng·h/mL; remaining at 0.5 h [8]: 100%; IC50 (Cytochrome P450 2D6): > 50000 nM
O=C(NO)c1cnc(N2CC3C(CNCc4ccc5ccccc5c4)C3C2)nc1 (centres undefined)	12	370	32	–
O=C(NO)c1cnc(N2C[C@@H]3[C@H](C2)[C@H]3NCc2ccc(F)cc2)nc1	14	380	27	–
O=C(NO)c1cnc(N2C[C@@H]3[C@H](C2)[C@H]3NCC2CCCCC2)nc1	4	160	44	–
O=C(NO)c1cnc(N2C[C@@H]3[C@H](C2)[C@H]3NC(=O)c2ccc3ccccc3c2)nc1	32	410	13	–
O=C(NO)c1cnc(N2C[C@@H]3[C@H](C2)[C@H]3NCc2cc(F)cc(F)c2)nc1	13	200	16	–
O=C(NO)c1cnc(N2C[C@@H]3[C@H](C2)[C@H]3NCc2ccc(C(F)(F)F)cc2)nc1	21	700	34	–
O=C(NO)c1cnc(N2C[C@@H]3[C@H](C2)[C@H]3NC(=O)c2ccccc2)nc1	89	5100	57	–
O=C(NO)c1cnc(N2C[C@@H]3[C@H](C2)[C@H]3NCCc2ccccc2)nc1	8	280	34	–
N#Cc1ccc(CN[C@H]2[C@@H]3CN(c4ncc(C(=O)NO)cn4)C[C@@H]32)cc1	9	270	30	–
CN([C@H]1[C@@H]2CN(c3ncc(C(=O)NO)cn3)C[C@@H]21)S(=O)(=O)c1ccc2ccccc2c1	44	1000	23	–
O=C(NO)c1cnc(N2C[C@@H]3[C@H](C2)[C@H]3NCc2ccccc2)nc1	12	120	10	–
O=C(NO)c1cnc(N2C[C@@H]3[C@H](C2)[C@H]3NCc2ccc3ccccc3n2)nc1	–	–	9	AUC(0-t) [3]: 294 ng·h/mL; Ratio (Spleen): 7; AUC(0-t) [4]: 42 ng·h/mL
CCCCc1ccc(CN[C@H]2[C@@H]3CN(c4ncc(C(=O)NO)cn4)C[C@@H]32)cc1	18	410	22	–
O=C(CCCCCCC(=O)Nc1ccccc1)NO [VORINOSTAT]	–	–	–	GI50 (U-937): 450 nM; GI50 (A2780): 3150 nM; GI50 [9]: 2100 nM; Activity (HCT-116 [10]): 14%; GI50 (HepG2): 4600 nM; GI50 (A549): 5700 nM; GI50 (COR-L23 [11]): 3300 nM; GI50 (HCT-116 [2]): 740 nM; Activity (HCT-116 [12]): 19%; GI50 (COR-L23 [13]): 1100 nM; Activity (HCT-116 [14]): 35%; Activity (HCT-116 [15]): 32%; GI50 (MOLT-4): 670 nM; GI50 (LoVo): 1700 nM; GI50 (MIA PaCa-2): 3500 nM; GI50 (MG-63): > 10000 nM
O=C(NO)c1cnc(N2C[C@@H]3[C@H](C2)[C@H]3NCc2cc(C(F)(F)F)cc(C(F)(F)F)c2)nc1	12.5	200	16	–

— ChEMBL document CHEMBL1800056, “Discovery of 2-(6-{[(6-fluoroquinolin-2-yl)methyl]amino}bicyclo[3.1.0]hex-3-yl)-N-hydroxypyrimidine-5-carboxamide (CHR-3996), a class I selective orally active histone deacetylase inhibitor” (J Med Chem, 2010)
